Data set [1] has as its system Trypanosoma brucei brucei. Description: Resistance factor, ratio of EC50 for diminazene aceturate-resistant TbAT1 gene-deficient Trypanosoma brucei brucei AT1-KO to EC50 for wild type Trypanosoma brucei brucei Lister 427. It counts as functional. In a few lines:
(§1)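 Resistance factor is the EC50 in the resistant line (TbAT1-KO or B48) divided by the EC50 in wild-type s427. […] Resistant and wild-type EC50s were compared by Student t-test.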

The test system of data set [2] is Trypanosoma brucei brucei. As to the kind of experiment: Resistance factor, ratio of EC50 for diminazene-, pentamidine-, and melaminophenyl arsenical-resistant HAPT1-deficient Trypanosoma brucei brucei B48 to EC50 for wild type Trypanosoma brucei brucei Lister 427. It counts as functional. The procedure, abridged:
as §1

Data set [3] is described as follows: Cytotoxicity against human HEK cells after 3 days by alamar blue assay. It counts as cell-based, HEK293. In a few lines: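 Human embryonic kidney cells tested by resazurin (Alamar blue) assay: 48 h with compound, then 24 h more after dye addition, single reading; EC₅₀ derived.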
(In general: The colour change of resazurin is a common sign of viable cells or microbes.)

Data set [4] can be described thus: Selectivity index, ratio of EC50 for rat L6 cells to EC50 for Trypanosoma brucei rhodesiense STIB900. It counts as toxicity, cell-based. The note with it: L6 cells, read-out: Ratio EC50. The procedure, abridged: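 Ratio of EC₅₀ in L6 cells to EC₅₀ against T. b. rhodesiense STIB900, both from Alamar blue assays.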
Data set [5] concerns Trypanosoma brucei brucei. As to the kind of experiment: Antitrypanosomal activity against wild type Trypanosoma brucei brucei Lister 427 after 3 days by alamar blue assay. The format is functional, organism-based. The procedure, abridged: (§2)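 Bloodstream-form T. b. brucei (wild-type s427; TbAT1-KO, made from s427 by TbAT1 deletion; B48, selected from TbAT1-KO in vitro on pentamidine, lacking functional HAPT1). Cells were exposed to compound for 48 h, then resazurin (Alamar blue) was added for a further 24 h. A single fluorescence reading gave EC50.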

Another data set has as its system L6. As to the kind of experiment: Cytotoxicity against rat L6 cells after 72 hrs by alamar blue assay. The note with it: Rattus norvegicus, L6, 72 h. It counts as cell-based.
In data set [6] the test system is Trypanosoma brucei brucei. As to the kind of experiment: Antitrypanosomal activity against diminazene-, pentamidine-, and melaminophenyl arsenical-resistant HAPT1-deficient Trypanosoma brucei brucei B48 after 3 days by alamar blue assay. The note with it: Trypanosoma brucei, B48, 72 h. The format is functional, organism-based. The procedure, abridged: as §2
The subject of data set [7] is Trypanosoma brucei brucei. As to the kind of experiment: Antitrypanosomal activity against diminazene aceturate-resistant TbAT1 gene-deficient Trypanosoma brucei brucei AT1-KO after 3 days by alamar blue assay. It counts as functional, organism-based. The note with it: Trypanosoma brucei, AT1-KO, 72 h. In a few lines:
as §2

Data set [8] deals with Trypanosoma brucei rhodesiense. As to the kind of experiment: Antitrypanosomal activity against Trypanosoma brucei rhodesiense STIB900 infected in rat L6 cells after 72 hrs by alamar blue assay. The note with it: Trypanosoma brucei, STIB900, 72 h. The format is functional, organism-based.
Data set [9] in a line: Selectivity index, ratio of EC50 for human HEK cells to EC50 for wild type Trypanosoma brucei brucei Lister 427. It counts as toxicity, cell-based, HEK293. The note with it: for selectivity ratio: HEK cells, read-out: Ratio EC50. In a few lines: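 Ratio of EC₅₀ in HEK cells to EC₅₀ in wild-type T. b. brucei s427, both from resazurin assays.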
[10] abbreviates: Trypanosoma brucei, Lister 427, 72 h.

For the compound `CC[P+](Cc1ccc(C(=O)c2ccc(C[P+](CC)(c3ccccc3)c3ccccc3)cc2)cc1)(c1ccccc1)c1ccccc1.[Br-].[Br-]`, the entries for the “Ratio EC50” value in [1] and in [2] were 2.2 and 1.8, respectively. Besides, the EC50 in data set [3] (Homo sapiens, HEK293, 72 h) is more than 300 µM; in [5] (setting [10]), 0.97 µM; in the data set with L6, more than 113 µM; in [6], 1.76 µM; in data set [7], 2.1 µM; in data set [8], 0.554 µM. For the same compound, the values for the selectivity ratio in [4] and in [9] were more than 204 and more than 300, respectively.

Take `Cc1ccc([P+](Cc2ccc(CCCc3ccc(C[P+](c4ccc(C)cc4)(c4ccc(C)cc4)c4ccc(C)cc4)cc3)cc2)(c2ccc(C)cc2)c2ccc(C)cc2)cc1.[Br-].[Br-]`: the “Ratio EC50” value in data set [1] is listed as 1.7; in [2], 1.8; in data set [9] (hek293), 897. Further, the EC50 in [3] (hek293) was determined as 25.8 µM; in [5] it was 0.029 µM; in the data set on L6, 1.8 µM; in [6] it was 0.053 µM; in [7], 0.049 µM; in data set [8], 0.081 µM. In [4], the selectivity ratio worked out at 22.

In the case of `COc1ccccc1[P+](Cc1ccc(Oc2ccc(C[P+](c3ccccc3OC)(c3ccccc3OC)c3ccccc3OC)cc2)cc1)(c1ccccc1OC)c1ccccc1OC.[Br-].[Br-]`, the “Ratio EC50” value in [1] worked out at 1; in data set [2], 0.8. The EC50 in [3] (Homo sapiens, HEK293, 72 h) is 141 µM; in [5] (setting [10]), 0.056 µM; in the data set with L6, 1.27 µM; in data set [6], 0.045 µM; in data set [7], 0.057 µM; in data set [8] it was 0.153 µM. The figures for the selectivity ratio in [4] and in [9] were 8 and 2520, respectively.

For the compound `CCCCCCCC[P+](CCCCCCCC)(CCCCCCCC)Cc1ccc(C(=O)c2ccc(C[P+](CCCCCCCC)(CCCCCCCC)CCCCCCCC)cc2)cc1.[Br-].[Br-]`, the “Ratio EC50” value in data set [1] amounted to 1.4; in data set [2] it was 1.1. Further, the EC50 in data set [3] (Homo sapiens, HEK293, 72 h) was found to be 27 µM; in data set [5] (setting [10]), 0.042 µM; in the data set with L6 it was 1 µM; in data set [6], 0.045 µM; in [7], 0.061 µM; in data set [8], 0.22 µM. Moreover, the results for the selectivity ratio in [4] and in data set [9] were 5 and 639, respectively.

On to `C[P+](C)(Cc1ccc(CCCc2ccc(C[P+](C)(C)c3ccccc3)cc2)cc1)c1ccccc1.[Br-].[Br-]`, for which the “Ratio EC50” value in data set [1] stood at 1.1; in data set [2] it was 0.9. Further, the EC50 in [3] (Homo sapiens, HEK293, 72 h) was more than 300 µM; in [5] (setting [10]), 1.27 µM; in the data set on L6 it was 59.5 µM; in [6] it was 1.09 µM; in data set [7], 1.37 µM; in data set [8], 1.22 µM. Moreover, the figures for the selectivity ratio in [4] and in data set [9] were 49 and more than 230, respectively.

As for `COc1ccccc1[P+](Cc1ccc(C(=O)c2ccccc2)cc1)(c1ccccc1OC)c1ccccc1OC.[Br-]`, the entries for the “Ratio EC50” value in data set [1] and in data set [2] were 1.1 and 0.7, respectively. Further, the EC50 was 63.2 µM in data set [3] (Homo sapiens, HEK293, 72 h); 0.21 µM in data set [5] (setting [10]); 3.97 µM in the data set with L6; 0.15 µM in data set [6]; 0.22 µM in data set [7]; 0.376 µM in data set [8]. Further, the selectivity ratio in data set [4] amounted to 10; in [9] it was 306.

For `O=C(c1ccc(C[P+](Cc2ccccc2)(c2ccccc2)c2ccccc2)cc1)c1ccc(C[P+](Cc2ccccc2)(c2ccccc2)c2ccccc2)cc1.[Br-].[Br-]`, the “Ratio EC50” value in data set [1] and in [2] was 1.3 each time. Also, the EC50 was more than 300 µM in [3] (Homo sapiens, HEK293, 72 h); 0.81 µM in [5] (setting [10]); 32 µM with L6; 1.03 µM in [6]; 1.02 µM in [7]; 0.48 µM in data set [8]. Also, the selectivity ratio in [4] is 67; in data set [9], more than 370.

With `O=C(c1ccc(C[P+](c2ccccc2)(c2ccccc2)c2ccccn2)cc1)c1ccc(C[P+](c2ccccc2)(c2ccccc2)c2ccccn2)cc1.[Br-].[Br-]`, the entries for the “Ratio EC50” value in [1] and in data set [2] were 2 and 1.9, respectively. Besides, the EC50 in [3] (Homo sapiens, HEK293, 72 h) was more than 300 µM; in data set [5] (setting [10]) it was 0.7 µM; in the data set on L6, 14.6 µM; in data set [6] it was 1.33 µM; in [7], 1.43 µM; in data set [8] it was 0.607 µM. For the same compound, the values for the selectivity ratio in data set [4] and in data set [9] were 24 and more than 400, respectively.

As to `Fc1c(F)c(F)c([P+](Cc2ccc(Oc3ccc(C[P+](c4ccccc4)(c4ccccc4)c4c(F)c(F)c(F)c(F)c4F)cc3)cc2)(c2ccccc2)c2ccccc2)c(F)c1F.[Br-].[Br-]`, the “Ratio EC50” value in [1] worked out at 0.4; in [2], 0.3. The EC50 was more than 300 µM in [3] (Homo sapiens, HEK293, 72 h); 23.2 µM in [5] (setting [10]); 5.35 µM in the data set on L6; 6.68 µM in data set [6]; 9.9 µM in data set [7]; 12.8 µM in data set [8]. Also, the selectivity ratio in [9] is more than 10.

For the compound `C[P+](C)(Cc1ccc(Oc2ccc(C[P+](C)(C)c3ccccc3)cc2)cc1)c1ccccc1.[Br-].[Br-]`, the “Ratio EC50” value in [1] and in [2] was 0.9 in each case. Further, the EC50 in data set [3] (Homo sapiens, HEK293, 72 h) was more than 300 µM; in data set [5] (setting [10]), 7.22 µM; in the data set with L6 it was 84.5 µM; in data set [6], 6.15 µM; in [7], 6.52 µM; in data set [8], 3.83 µM. Moreover, in data set [9], the selectivity ratio was more than 40.

`FC(F)(F)c1ccc([P+](Cc2ccc(Oc3ccc(C[P+](c4ccc(C(F)(F)F)cc4)(c4ccc(C(F)(F)F)cc4)c4ccc(C(F)(F)F)cc4)cc3)cc2)(c2ccc(C(F)(F)F)cc2)c2ccc(C(F)(F)F)cc2)cc1.[Br-].[Br-]`: the “Ratio EC50” value in [1] is listed as 1.3; in data set [2], 1.2. Moreover, the EC50 in data set [3] (Homo sapiens, HEK293, 72 h) turned out to be 174 µM; in data set [5] (setting [10]), 0.24 µM; in the data set on L6, 9.93 µM; in data set [6], 0.28 µM; in data set [7] it was 0.32 µM; in data set [8], 5.26 µM. The selectivity ratio in [9] came out at 723.

Take `C[P+](C)(Cc1ccc(Cc2ccc(C[P+](C)(C)c3ccccc3)cc2)cc1)c1ccccc1.[Br-].[Br-]`: the “Ratio EC50” value in data set [1] is given as 0.8; in [2], 0.7. Also, the EC50 in data set [3] (Homo sapiens, HEK293, 72 h) is more than 300 µM; in [5] (setting [10]), 5.45 µM; in the data set on L6 it was more than 142 µM; in data set [6], 3.84 µM; in [7], 4.6 µM; in data set [8] it was 2.59 µM. The selectivity ratio in data set [9] was more than 55.

For `O=C(c1ccc(C[P+](c2ccc(C(F)(F)F)cc2)(c2ccc(C(F)(F)F)cc2)c2ccc(C(F)(F)F)cc2)cc1)c1ccc(C[P+](c2ccc(C(F)(F)F)cc2)(c2ccc(C(F)(F)F)cc2)c2ccc(C(F)(F)F)cc2)cc1.[Br-].[Br-]`, the “Ratio EC50” value worked out at 1.7 in data set [1] and 0.5 in data set [2]. Also, the 50% effective concentration (EC50) in [3] (Homo sapiens, HEK293, 72 h) is more than 300 µM; in data set [5] (setting [10]), 5.05 µM; in the data set with L6, 25 µM; in data set [6] it was 2.73 µM; in data set [7] it was 8.51 µM; in [8], 16.4 µM. The selectivity ratio in data set [9] was more than 60.

As for `CC[P+](CC)(CC)Cc1ccc(Cc2ccc(C[P+](CC)(CC)CC)cc2)cc1.[Br-].[Br-]`, the “Ratio EC50” value in data set [1] and in [2] was 0.9 each time. The EC50 in [3] (Homo sapiens, HEK293, 72 h) was more than 300 µM; in [5] (setting [10]), 21.5 µM; in the data set on L6 it was 48.3 µM; in data set [6], 19.3 µM; in [7], 18.5 µM; in data set [8], 18.7 µM. Moreover, in data set [9], the selectivity ratio is more than 14.

As for `CC(C)C[P+](Cc1ccc(C(=O)c2ccc(C[P+](CC(C)C)(CC(C)C)CC(C)C)cc2)cc1)(CC(C)C)CC(C)C.[Br-].[Br-]`, the entries for the “Ratio EC50” value in data set [1] and in [2] were 3.2 and 2.4, respectively. Moreover, the EC50 in data set [3] (Homo sapiens, HEK293, 72 h) is more than 300 µM; in [5] (setting [10]), 2.62 µM; in the data set with L6 it was more than 116 µM; in data set [6], 6.3 µM; in data set [7] it was 8.34 µM; in [8] it was 1.46 µM. Also, in data set [9], the selectivity ratio was more than 110.

As for `CC[P+](CC)(Cc1ccc(C(=O)c2ccc(C[P+](CC)(CC)c3ccccc3)cc2)cc1)c1ccccc1.[Br-].[Br-]`, the “Ratio EC50” value in data set [1] is 2.1; in [2], 1.8. For the same compound, the EC50 in data set [3] (Homo sapiens, HEK293, 72 h) was more than 300 µM; in data set [5] (setting [10]) it was 8.59 µM; in the data set on L6, more than 128 µM; in [6], 15.2 µM; in [7] it was 17.8 µM; in data set [8], 2.9 µM. The selectivity ratio in data set [9] is more than 35.

Usually EC50 stands for the concentration needed to bring the measured effect to its halfway point. Read a high EC50 as a need for much substance.

The values above are taken from ChEMBL document CHEMBL2040794, “Synthesis and structure-activity analysis of new phosphonium salts with potent activity against African trypanosomes” (J Med Chem, 2012).
